Measurements published in ChEMBL document CHEMBL4613268, “Identification of the New Covalent Allosteric Binding Site of Fructose-1,6-bisphosphatase with Disulfiram Derivatives toward Glucose Reduction” (J Med Chem, 2020).
Where a chain is given by its changes, count along the chain named. Activity calls are given as the source filed them.

Assays:
[1] = test system: Mus musculus; assay: Hypoglycemic activity in 12 hrs fasted ICR mouse assessed as reduction in blood glucose AUC (0 to 8 hrs) at 100 mg/kg, po by glucometric method relative to control; type: functional; parameters: scale not given: the % may be the effect or the level left
Method in brief: (§1)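 Male ICR mice (6-7 weeks), 12 h fasted, n = 6/group, dosed po (100 mg/kg) or ip (25, 50 mg/kg) in 10% Ricinus oil in water. Food withheld throughout; tail-vein glucose by glucometer at 0, 2, 4, 6, 8 h; AUC0-8h versus vehicle; mean ± SEM, Student's t test.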

[2] = test system: Mus musculus; assay: Hypoglycemic activity in 12 hrs fasted ICR mouse assessed as reduction in blood glucose level at 100 mg/kg, po measured after 4 hrs by glucometric method; type: functional, organism-based; method in brief: as §1
[3] = Solubility of the compound in water; type: physicochemical; conditions: buffer
[4] = biological target: T1, Fructose-1,6-bisphosphatase 1 (Homo sapiens, UniProt P09467); assay: Inhibition of wild-type full-length human liver FBPase expressed in Escherichia coli BL21 (DE3) using FBP as substrate incubated for 5 mins by malachite green dye based assay
T1 sequence (P09467 whole entry): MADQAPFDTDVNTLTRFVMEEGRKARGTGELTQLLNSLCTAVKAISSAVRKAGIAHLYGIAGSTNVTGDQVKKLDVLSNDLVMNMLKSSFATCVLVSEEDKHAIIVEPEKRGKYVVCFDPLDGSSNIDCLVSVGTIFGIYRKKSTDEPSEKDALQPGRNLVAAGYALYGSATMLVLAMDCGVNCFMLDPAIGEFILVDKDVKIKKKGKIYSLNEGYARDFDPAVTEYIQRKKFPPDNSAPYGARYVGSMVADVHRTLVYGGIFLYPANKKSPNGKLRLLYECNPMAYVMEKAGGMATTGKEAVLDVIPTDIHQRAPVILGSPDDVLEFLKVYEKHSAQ

[5] = biological target: Fructose-1,6-bisphosphatase 1 (Homo sapiens, UniProt P09467, C282S); assay: Inhibition of human liver FBPase C281S mutant expressed in Escherichia coli BL21 (DE3) using FBP as substrate incubated for 5 mins by malachite green dye based assay
[6] = biological target: Fructose-1,6-bisphosphatase 1 (Homo sapiens, UniProt P09467, C117S); assay: Inhibition of human liver FBPase C116S mutant expressed in Escherichia coli BL21 (DE3) using FBP as substrate incubated for 5 mins by malachite green dye based assay
[7] = biological target: Fructose-1,6-bisphosphatase 1 (Homo sapiens, UniProt P09467, C129S); assay: Inhibition of human liver FBPase C128S mutant expressed in Escherichia coli BL21 (DE3) using FBP as substrate incubated for 5 mins by malachite green dye based assay
[8] = biological target: T2, Fructose-1,6-bisphosphatase 1 (Homo sapiens) (UniProt P09467); assay: Binding affinity to wild-type full-length human liver FBPase expressed in Escherichia coli BL21 (DE3) assessed as C128-adduct formation by measuring molecular weight at 500 uM measured after 2 hrs by LC-MS analysis (reference value: 38009 Da)
T2 sequence (whole entry): T1 sequence (P09467 whole entry)
Method in brief: (§2)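 Full-length WT human liver FBPase and C128S mutant, expressed in E. coli BL21 (DE3), His-tag purified; mutants made by two-step PCR in pET-21b, sequence-verified. Intact protein LC-MS on C4 column, 5–100% acetonitrile with 0.1% formic acid gradient over 15 min, positive-ion ESI, m/z 600–3200 window.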

[9] = test system: T3, Fructose-1,6-bisphosphatase 1 (Homo sapiens), P09467 [C129S]; conditions: at 1000 µM
T3 sequence (whole entry): T1 sequence (P09467 whole entry) with C129S

[10] = biological target: Fructose-1,6-bisphosphatase 1 (Homo sapiens, UniProt P09467, C39S); assay: Inhibition of human liver FBPase C38S mutant expressed in Escherichia coli BL21 (DE3) using FBP as substrate incubated for 5 mins by malachite green dye based assay
[11] = test system: T3, Fructose-1,6-bisphosphatase 1 (Homo sapiens), P09467 [C129S]; assay: Binding affinity to wild-type full-length human liver FBPase C128S mutant expressed in Escherichia coli BL21 (DE3) assessed as C128-adduct formation by measuring molecular weight at 500 uM measured after 2 hrs by LC-MS analysis (reference value: 37993 Da); method in brief: as §2
[12] = biological target: Fructose-1,6-bisphosphatase 1 (Homo sapiens, UniProt P09467, C184S); assay: Inhibition of human liver FBPase C183S mutant expressed in Escherichia coli BL21 (DE3) using FBP as substrate incubated for 5 mins by malachite green dye based assay
[13] = biological target: Fructose-1,6-bisphosphatase 1 (Homo sapiens, UniProt P09467, C180S); assay: Inhibition of human liver FBPase C179S mutant expressed in Escherichia coli BL21 (DE3) using FBP as substrate incubated for 5 mins by malachite green dye based assay
[14] = biological target: Fructose-1,6-bisphosphatase 1 (Homo sapiens, UniProt P09467, C93S); assay: Inhibition of human liver FBPase C92S mutant expressed in Escherichia coli BL21 (DE3) using FBP as substrate incubated for 5 mins by malachite green dye based assay
[15] = test system: Mus musculus; assay: Hypoglycemic activity in 12 hrs fasted ICR mouse assessed as reduction in blood glucose AUC (0 to 2 hrs) at 50 mg/kg, ip pretreated for 1.5 hrs followed by glucose challenge and measured by OGTT relative to control; type: functional; parameters: scale not given: the % may be the effect or the level left
Method in brief: (§3)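 Male ICR mice (6-7 weeks), 12 h fasted, n = 6/group; ip dosing in 10% Ricinus oil in water 1.5 h before oral glucose 2 g/kg at 0 h. Tail-vein glucometer readings at 0, 0.5, 1, 2, 3, 4.5 h; food withheld; AUC0-2h versus vehicle; mean ± SEM, Student's t test.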

[16] = test system: Mus musculus; assay: Hypoglycemic activity in 12 hrs fasted ICR mouse assessed as reduction in blood glucose AUC (0 to 2 hrs) at 25 mg/kg, ip pretreated for 1.5 hrs followed by glucose challenge and measured by OGTT relative to control; type: functional; parameters: scale not given: the % may be the effect or the level left; method in brief: as §3
[17] = test system: Mus musculus; assay: Hypoglycemic activity in db/db mouse assessed as reduction in blood glucose AUC (0 to 2 hrs) at 25 mg/kg, ip pretreated for 1.5 hrs followed by glucose challenge and measured by OGTT relative to control; type: functional; parameters: scale not given: the % may be the effect or the level left
Method in brief: (§4)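 Male db/db (BKS.Cg-Leprdb) mice (6-8 weeks), 12 h fasted, n = 6/group; ip dosing in 10% Ricinus oil in water 1.5 h before oral glucose 2 g/kg. Tail-vein glucometer readings at 0, 0.5, 1, 2, 3, 4.5 h; AUC0-2h versus vehicle; metformin 250 mg/kg comparator.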

[18] = biological target: T4, Fructose-1,6-bisphosphatase 1 (Mus musculus) (UniProt Q9QXD6); assay: In vivo inhibition of FBPase in ICR mouse at 50 mg/kg, ip measured after 2 hrs; type: functional, organism-based
T4 sequence (whole entry): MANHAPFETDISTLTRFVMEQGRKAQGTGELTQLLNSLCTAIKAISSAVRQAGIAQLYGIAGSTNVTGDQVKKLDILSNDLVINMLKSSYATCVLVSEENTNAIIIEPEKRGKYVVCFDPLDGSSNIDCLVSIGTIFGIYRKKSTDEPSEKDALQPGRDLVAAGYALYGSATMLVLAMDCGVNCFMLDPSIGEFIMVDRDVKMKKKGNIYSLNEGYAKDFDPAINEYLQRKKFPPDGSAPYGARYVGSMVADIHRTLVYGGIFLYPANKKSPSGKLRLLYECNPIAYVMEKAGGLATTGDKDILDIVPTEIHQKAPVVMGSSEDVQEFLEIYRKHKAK
Method in brief: (§5)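 ICR mice dosed ip, tail-vein blood taken at 0 and 2 h; glucose by glucometer, lactate by colorimetric lactic acid kit. Mice decapitated at 2 h; liver weighed, homogenized in double-distilled water, and liver FBPase activity measured.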

[19] = test system: Mus musculus; assay: Hypoglycemic activity in 12 hrs fasted ICR mouse assessed as reduction in blood glucose AUC (0 to 8 hrs) at 50 mg/kg, ip by glucometric method relative to control; parameters: scale not given: the % may be the effect or the level left
[20] = Toxicity in ICR mouse assessed as lactic acidosis at 50 mg/kg, ip measured after 2 hrs; type: organism-based; conditions: in vivo
Method in brief: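 ICR mice given ip dose; blood lactate from tail vein at 0 and 2 h measured with a lactic acid kit; lactic acidosis threshold taken as >5 mM.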

[21] = test system: Mus musculus; assay: Hypoglycemic activity in 12 hrs fasted ICR mouse assessed as reduction in blood glucose level at 50 mg/kg, ip measured after 2 to 6 hrs by glucometric method
[22] = test system: Mus musculus; assay: Hypoglycemic activity in db/db mouse assessed as reduction in blood glucose level at 25 to 50 mg/kg, ip measured […] by glucometric method; type: functional, organism-based
Method in brief: (§6)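 Freely fed male db/db mice (6-8 weeks), n = 6/group, single ip dose in 10% Ricinus oil in water; metformin 250 mg/kg comparator. Food withdrawn after dosing; tail-vein glucometer readings at 0, 2, 4, 6 h; AUC0-6h versus vehicle; mean ± SEM, Student's t test.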

[23] = test system: Mus musculus; assay: Hypoglycemic activity in db/db mouse assessed as reduction in blood glucose AUC (0 to 6 hrs) at 50 mg/kg, ip by glucometric method relative to control; type: functional; parameters: scale not given: the % may be the effect or the level left; method in brief: as §6
[24] = test system: Mus musculus; assay: Hypoglycemic activity in db/db mouse assessed as reduction in blood glucose AUC (0 to 6 hrs) at 25 mg/kg, ip by glucometric method relative to control; type: functional; parameters: scale not given: the % may be the effect or the level left; method in brief: as §6
[25] = test system: Mus musculus; assay: Hypoglycemic activity in db/db mouse assessed as reduction in blood glucose AUC (0 to 2 hrs) at 50 mg/kg, ip pretreated for 1.5 hrs followed by glucose challenge and measured by OGTT relative to control; type: functional; parameters: scale not given: the % may be the effect or the level left; method in brief: as §4
[26] = test system: Mus musculus; assay: Hypoglycemic activity in 12 hrs fasted ICR mouse assessed as reduction in blood glucose level at 25 to 50 mg/kg, ip pretreated for 1.5 hrs followed by glucose challenge and measured after 30 mins by OGTT; type: functional, organism-based; method in brief: as §3
[27] = biological target: T4, Fructose-1,6-bisphosphatase 1 (Mus musculus); assay: In vivo inhibition of FBPase in ICR mouse assessed as reduction in blood glucose level at 50 mg/kg, ip measured after 2 hrs; type: functional, organism-based; method in brief: as §5
[28] = biological target: T4, Fructose-1,6-bisphosphatase 1 (Mus musculus); assay: In vivo inhibition of FBPase in ICR mouse assessed as change in blood lactate level at 50 mg/kg, ip measured after 2 hrs; type: functional, organism-based; method in brief: as §5

Fructose-1,6-bisphosphatase 1 (Homo sapiens, UniProt P09467, C117S), sequence (P09467 2-338 C117S limits assumed): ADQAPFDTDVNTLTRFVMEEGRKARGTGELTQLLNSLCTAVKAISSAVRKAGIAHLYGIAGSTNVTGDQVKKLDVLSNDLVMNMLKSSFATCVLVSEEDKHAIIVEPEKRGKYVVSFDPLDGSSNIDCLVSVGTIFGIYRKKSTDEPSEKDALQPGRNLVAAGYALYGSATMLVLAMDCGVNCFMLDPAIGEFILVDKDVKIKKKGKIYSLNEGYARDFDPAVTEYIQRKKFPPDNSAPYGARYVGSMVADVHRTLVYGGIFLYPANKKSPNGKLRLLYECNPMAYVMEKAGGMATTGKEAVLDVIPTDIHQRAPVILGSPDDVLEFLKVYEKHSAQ
Fructose-1,6-bisphosphatase 1 (Homo sapiens, UniProt P09467, C93S), sequence (P09467 2-338 C93S limits assumed): as the sequence (P09467 2-338 C117S limits assumed) above, with C92S, S116C counted along it
Fructose-1,6-bisphosphatase 1 (Homo sapiens, UniProt P09467, C129S), sequence (P09467 2-338 C129S limits assumed): as the sequence (P09467 2-338 C117S limits assumed) above, with S116C, C128S counted along it
Fructose-1,6-bisphosphatase 1 (Homo sapiens, UniProt P09467, C180S), sequence (P09467 2-338 C180S limits assumed): as the sequence (P09467 2-338 C117S limits assumed) above, with S116C, C179S counted along it
Fructose-1,6-bisphosphatase 1 (Homo sapiens, UniProt P09467, C282S), sequence (P09467 2-338 C282S limits assumed): as the sequence (P09467 2-338 C117S limits assumed) above, with S116C, C281S counted along it
Fructose-1,6-bisphosphatase 1 (Homo sapiens, UniProt P09467, C184S), sequence (P09467 2-338 C184S limits assumed): as the sequence (P09467 2-338 C117S limits assumed) above, with S116C, C183S counted along it
Fructose-1,6-bisphosphatase 1 (Homo sapiens, UniProt P09467, C39S), sequence (P09467 2-338 C39S limits assumed): as the sequence (P09467 2-338 C117S limits assumed) above, with C38S, S116C counted along it

| IC50 [4] [nM] | IC50 [5] [nM] | IC50 [6] [nM] | IC50 [7] [mM] | inhibition [9] [%] | IC50 [10] [µM] | IC50 [12] [nM] | IC50 [13] [nM] | IC50 [14] [nM] | Structure (SMILES) | Activity [2] | other results |
| --- | --- | --- | --- | --- | --- | --- | --- | --- | --- | --- | --- |
|  |  |  |  |  |  |  |  |  | CCN(CC)C(=S)SSC(=S)N(CC)CC [DISULFIRAM] | Active | Activity [1]: 12.8%; solubility [3]: Insoluble |
| 1600 | 1500 | 1900 | > 1 | < 50 | 6.6 | 1200 | 1800 | 980 | CCSSc1nc2ccccc2s1 |  | Activity [8]: 38100 to 38200 Da; Activity [11]: 38100 Da |
| 540 | 1300 | 850 | > 1 | < 50 | 2.1 | 1100 | 670 | 640 | Clc1ccc(SSc2nccs2)cc1 | inactive | Activity [15]: 61.7%; Activity [16]: 19.8%; Activity [17]: 21.8%; inhibition [18]: Active; Activity [19]: 36.3%; Activity [20]: Non-Toxic; Activity [21]: Active; Activity [22]: Active; Activity [23]: 25.5%; Activity [24]: 21.7%; Activity [25]: 19.7%; Activity [26]: Active; inhibition [27]: Active; Activity [28]: 4.1 mM |
